Data on 167 variants can be found in the RNAGym collection of RNA variant scans (doi:10.1126/science.aae0568).

Fewer inactive variants are shown than the library holds. A value given as a limit tells only on which side of the number the result lay.

First the molecules themselves.
B1: tRNA (parent)
chain: GUUCCGUUGGCGUAAUGGUAACGCGUCUCCCUCCUAAGGAGAAGACUGCGGGUUCGAGUCCCGUACGGAACG

Variants of B1 are the subject of the series. The series can be described thus: yeast fitness relative to wild type (ratio to wild type); higher = fitter; tRNA-Arg(CCU), competitive growth, 37 C, YPD. In a few lines: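 The tRNA-Arg(CCU) gene variants were made by chemical synthesis with a 3% per-site mutation rate at 69 sites and inserted at the native genomic locus of Saccharomyces cerevisiae. After pooling, the strains were competed in YPD at 37°C for 24 hours in six parallel replicates. Gene amplicons from the start population and each end population were read by 100-nucleotide paired-end sequencing, and Darwinian fitness relative to wild type was taken from genotype frequency changes. Genotypes needed ≥ 100 starting reads, and estimates < 0.5 were set to 0.5.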
With A21C C46U, the yeast fitness was 0.909.

As to G25C C55U A69U, the yeast fitness came to 0.609.

In the case of A21U A40C A42U C49U G50C C66U, the yeast fitness turned out to be 0.578.

Turning to G10A C34G G44C U47C G52A U53C C61U, the yeast fitness is at most 0.5.

With C30U U35A G63C A65U, the yeast fitness is at most 0.5.

For the variant G6C G10A A36U G63A, the yeast fitness was at most 0.5.

As to G9A C31U A37C G63A, the yeast fitness was at most 0.5.

Turning to G12C A14C G56C G58C, the yeast fitness was at most 0.5.

For A37G A42C A65U A69C, the yeast fitness is at most 0.5.

For G6C U16C C46G C62U C66U, the yeast fitness was at most 0.5.

As for C27G G39A C66U G67A, the yeast fitness is at most 0.5.

For the variant G9A A36U G39A G52C, the yeast fitness was at most 0.5.

On to C30A G56A C60G, for which the yeast fitness is at most 0.5.

In the case of U16A A69G, the yeast fitness stood at 0.853.

In the case of U13A G56A, the yeast fitness was 0.927.

As for C5U A37U A42U A69U, the yeast fitness was at most 0.5.

Regarding C27G U54A, the yeast fitness turned out to be 0.544.

Regarding C4G C31G C55U, the yeast fitness stood at 0.516.

For C31A G67C, the yeast fitness is 0.846.

Turning to C33G A45U G56C, the yeast fitness was 0.637.

As for G12A G39A G68A, the yeast fitness is 0.528.

As to A20C C22U A45C A65C, the yeast fitness is at most 0.5.

With C22U U32G C34U G38U A40G C55G A70U, the yeast fitness is at most 0.5.

Turning to G9C G38C G48C, the yeast fitness worked out at 0.582.

Take U54G G67A: the yeast fitness came to 0.637.

Turning to C4G C5U G58A A70C, the yeast fitness is at most 0.5.

On to U7A G50C A57C C61U, for which the yeast fitness was at most 0.5.

Take G25A C62A A65C: the yeast fitness was determined as 0.517.

Take G10A U26C G56A: the yeast fitness turned out to be 0.542.

As for U53C A57G, the yeast fitness worked out at 0.79.

In the case of C24G G41A C46U A65G, the yeast fitness is at most 0.5.

Take A42G C61A G63C: the yeast fitness is at most 0.5.

Take C24G G51C: the yeast fitness was determined as 0.537.

Turning to G63C A69C, the yeast fitness came to 0.629.

Regarding U8A A43G A45C C49G, the yeast fitness is 0.58.

As for A45C U47C C49U, the yeast fitness stood at 0.806.

As to C5G C30U A40G C55U, the yeast fitness is at most 0.5.

On to G9C U28A G50C U59A, for which the yeast fitness was 0.685.

As for U13A C24A C30A, the yeast fitness turned out to be 0.605.

On to A21G U64A, for which the yeast fitness turned out to be 0.877.

In the case of G9A U19G A37C A43U C46G, the yeast fitness worked out at 0.581.

Take U16G A45U U54C U64A: the yeast fitness was at most 0.5.

Regarding G12A A37U A42C, the yeast fitness worked out at 0.559.

For the variant C4U C33A A40U, the yeast fitness was 0.564.

For G18A G41C A42G U54A, the yeast fitness was at most 0.5.

With A15C G52C U64A, the yeast fitness was at most 0.5.

C4U A42G: the yeast fitness stood at 0.868.

For the variant C24G G25C A45G C60A, the yeast fitness stood at 0.617.

A21U C30U C46U A69U: the yeast fitness is at most 0.5.

In the case of C11U A14G, the yeast fitness is 0.865.

With U13A G50C, the yeast fitness was 0.653.

On to U13C C30G C31A, for which the yeast fitness is at most 0.5.

On to G44C C60G A65G, for which the yeast fitness came to 0.617.

As for C5G A14C A20G C29A C31G U54A, the yeast fitness is at most 0.5.

On to C29A G39A C49A C66G, for which the yeast fitness is at most 0.5.

For A15C U35G A57G C66G, the yeast fitness is 0.56.

Regarding U2G U8A G23A U26G A43G, the yeast fitness turned out to be 0.576.

Take A15U G39A A57U C62G: the yeast fitness came out at 0.502.

Take G17C U26G G39C A40U: the yeast fitness was at most 0.5.

Consider A37G A70U, for which the yeast fitness amounted to 0.741.

For the variant G12A U28C, the yeast fitness came to 1.06.

On to U2A U3C C24G C33G C66U, for which the yeast fitness was at most 0.5.

In the case of A20C C55U C66G, the yeast fitness is at most 0.5.

As to C5G C61G A65C, the yeast fitness is at most 0.5.

For U2A G18C, the yeast fitness amounted to 0.592.

U2C C29G: the yeast fitness is 0.626.

As to U16C A43G U59C, the yeast fitness amounted to 0.609.

U26C A36G A45G: the yeast fitness was at most 0.5.

Take U2C U19A U26A C29A C46G U54A: the yeast fitness is at most 0.5.

Consider U8G A14U A15U A20C C60U A69C, for which the yeast fitness was at most 0.5.

In the case of C30U A70U, the yeast fitness was found to be 0.962.

As to A15G A21C G39C A45G U53C, the yeast fitness is at most 0.5.

With U47C G51A, the yeast fitness was 0.906.

Consider U2A U16G A43C U54G, for which the yeast fitness is at most 0.5.

Take G25A C34U A65U: the yeast fitness was found to be 0.671.

As for G9C U28C C30G C49G, the yeast fitness was at most 0.5.

For the variant C11A C46U, the yeast fitness was 0.712.

With A14U U26C C31U G68A, the yeast fitness was at most 0.5.

With C11A C24U G67C A70G, the yeast fitness was at most 0.5.

In the case of C24U C60A C66G, the yeast fitness was determined as 0.606.

For U19C C27A A43G, the yeast fitness was 0.606.

Consider U7C G51C A57U, for which the yeast fitness is at most 0.5.

Consider C34U A36C A40C C55A C66U, for which the yeast fitness was found to be 0.526.

With U2A C46U, the yeast fitness stood at 1.06.

For C46U C49G G68A, the yeast fitness came to 0.64.

On to G6A C24A C27U C29G G44C G68C, for which the yeast fitness is at most 0.5.

Regarding G6C A21U C61G A69C, the yeast fitness was at most 0.5.

In the case of C11U U28A, the yeast fitness worked out at 0.682.

For C22G C29G C46U, the yeast fitness was 0.568.

On to C5A C11U C31G A70U, for which the yeast fitness was at most 0.5.

As to C11G G41A A69U, the yeast fitness was at most 0.5.

As for U2A G23A G68U, the yeast fitness was at most 0.5.

As to C5A C22A G56A, the yeast fitness amounted to 0.525.

Take G23C U54C: the yeast fitness was 0.502.

As to U3C G18C C31G C61A, the yeast fitness is 0.535.

On to A15C G39A C62U, for which the yeast fitness was 0.553.

As for U8A A14C C31A G41C C49A G56A G63A G67A, the yeast fitness was at most 0.5.

Regarding C11G C29G C49U G63A, the yeast fitness is at most 0.5.

For G25C G51A A65G, the yeast fitness stood at 0.742.

Turning to C22G C27G C30A U32G C55G, the yeast fitness was at most 0.5.

Consider C5U G12A A45C, for which the yeast fitness amounted to 0.782.

For U7A C11U G17C C30G A37C G48C G51A, the yeast fitness is at most 0.5.

For the variant A36C G38C G50C G51A G63C, the yeast fitness amounted to 0.642.

With C5U C24G A40C A45U, the yeast fitness was at most 0.5.

Consider U19C A20C A65U, for which the yeast fitness was found to be 0.55.

As to U32G C61U C66U, the yeast fitness was 0.577.

Turning to C5A U19C, the yeast fitness is 1.08.

Take C34U A37U G41A G50C: the yeast fitness was at most 0.5.

As to A57U A70C, the yeast fitness was determined as 0.7.

Take G9A C22U: the yeast fitness came to 1.04.

Turning to A14C A57G A69U, the yeast fitness is at most 0.5.

In the case of A36G A37U C61G, the yeast fitness is at most 0.5.

On to C4G A15U A40C C60A C61G A65C, for which the yeast fitness is at most 0.5.

With A21G G25A G39C C62U, the yeast fitness is at most 0.5.

Turning to C5U C49A C66U, the yeast fitness came out at 0.551.

In the case of A21C A45C C62G A65C, the yeast fitness is 0.574.

Take C27U C31A A45U: the yeast fitness turned out to be 0.747.

Regarding C22G G39C A43U G44A U47C G58C, the yeast fitness was at most 0.5.

With U26A A42G U47C G63A, the yeast fitness came out at 0.519.

As for U2C U19G A69C, the yeast fitness was 0.543.

Turning to C24G C31A C66U, the yeast fitness is at most 0.5.

Regarding C22U U32C A45U C46U A57U, the yeast fitness is at most 0.5.

In the case of G9A U59A, the yeast fitness amounted to 0.936.

Consider C5G G6A U26C G52A, for which the yeast fitness is 0.619.

As to G6C U8C A42G C46U C55G A65U, the yeast fitness was at most 0.5.

Take A20C A37C G41C G51C: the yeast fitness was at most 0.5.

Take U8G G10C U19A C22U C55G: the yeast fitness is at most 0.5.

Consider C22A C30U A69C, for which the yeast fitness is at most 0.5.

As for C5G A14G A36U, the yeast fitness is 0.647.

As for A42G G44C, the yeast fitness amounted to 0.906.

Consider U3C U8G U32A C33G C62U A65G, for which the yeast fitness was at most 0.5.

As for A15G C24G U32A G41A A69U, the yeast fitness was at most 0.5.

In the case of C30G C61U A69U, the yeast fitness was at most 0.5.

For C5U A43C C49U G50A, the yeast fitness was at most 0.5.

On to A37U A57U A65C G68A, for which the yeast fitness came out at 0.561.

Regarding C5G U13G A20U, the yeast fitness is at most 0.5.

Regarding U2C U32G, the yeast fitness was determined as 0.674.

On to C61A C62U, for which the yeast fitness is 0.795.

For U16A C22G C61U A65G, the yeast fitness was at most 0.5.

Regarding G25A C33A A40G A70C, the yeast fitness is at most 0.5.

In the case of C5U A15C A21G C27U C46U, the yeast fitness is at most 0.5.

With U26A A42G G48C C62G, the yeast fitness is at most 0.5.

On to U26C C33U G52C, for which the yeast fitness turned out to be 0.609.

Consider U8G A14G A21G C27A U35A C62A A65C, for which the yeast fitness was at most 0.5.

Take C22U C27U A57U C61G: the yeast fitness came out at 0.574.

With G17C U19A C24G U26A C34U, the yeast fitness is at most 0.5.

Consider C5A A14U C27U C49G, for which the yeast fitness was at most 0.5.

For G39C G44A C62G, the yeast fitness was 0.589.

For the variant U3C C11U U13C C24A A43C G50C C60G, the yeast fitness was at most 0.5.

Take U7G C11G C34U A40G G41A: the yeast fitness is at most 0.5.

For the variant G12A G50U, the yeast fitness was found to be 0.842.

In the case of C55G A57U G67A, the yeast fitness was at most 0.5.

On to C4A G18A A20C U26G C27U C49U A69C, for which the yeast fitness was at most 0.5.

Regarding C22A C29U C66U, the yeast fitness was at most 0.5.

On to A21C G23A G58C A65U, for which the yeast fitness was at most 0.5.

U7C C24A C61U: the yeast fitness worked out at 0.543.

G9A G58A: the yeast fitness came to 0.918.

Turning to U16A C49U G67A, the yeast fitness came out at 0.67.

Take C22A C24G A36G G39C C55U C66U: the yeast fitness amounted to 0.513.

As for C5A C24U U64C, the yeast fitness turned out to be 0.639.

On to A37C A70U, for which the yeast fitness amounted to 0.752.

For the variant C4U G44A C61G, the yeast fitness is at most 0.5.

With C4A U7A U13A C30A U64C, the yeast fitness was 0.56.

With C30A A36C G38A, the yeast fitness was at most 0.5.

In the case of C11A A14G A43C A57G U59C G63A A70G, the yeast fitness is at most 0.5.

For the variant C34U A40G C55G, the yeast fitness is at most 0.5.

For the variant C22U C55U A65G, the yeast fitness is at most 0.5.
